Reference: ChEMBL document CHEMBL4028892, “Discovery of a 1-Methyl-3,4-dihydronaphthalene-Based Sphingosine-1-Phosphate (S1P) Receptor Agonist Ceralifimod (ONO-4641). A S1P1 and S1P5 Selective Agonist for the Treatment of Autoimmune Diseases” (J Med Chem, 2017)
Calls of active or inactive are those of the source. No cut-off for these calls is given here.

Assays:
[1] = biological target: Sphingosine 1-phosphate receptor 2 (Homo sapiens, UniProt O95136); assay: Agonist activity at human S1P2 receptor expressed in CHO-K1 cells assessed as increase in S1P-stimulated calcium influx preincubated for 5 mins followed by S1P stimulation measured every 3 secs by fluorescence method; type: functional, cell-based
Chain of Sphingosine 1-phosphate receptor 2 (O95136 whole entry): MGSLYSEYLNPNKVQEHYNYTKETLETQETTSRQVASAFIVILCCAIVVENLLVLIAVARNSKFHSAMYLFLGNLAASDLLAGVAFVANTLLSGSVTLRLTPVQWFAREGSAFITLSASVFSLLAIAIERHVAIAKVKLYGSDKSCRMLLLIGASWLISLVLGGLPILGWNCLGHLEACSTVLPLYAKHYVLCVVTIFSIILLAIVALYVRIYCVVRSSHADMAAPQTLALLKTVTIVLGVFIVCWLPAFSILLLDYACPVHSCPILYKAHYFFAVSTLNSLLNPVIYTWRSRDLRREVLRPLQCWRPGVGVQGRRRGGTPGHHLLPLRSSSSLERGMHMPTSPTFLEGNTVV

[2] = biological target: T1, Sphingosine 1-phosphate receptor 1 (Homo sapiens, UniProt P21453); assay: Agonist activity at human S1P1 receptor expressed in CHO-K1 cells assessed as inhibition of forskolin-stimulated cAMP accumulation after 30 mins by ELISA; type: functional, cell-based
T1 sequence (P21453 whole entry): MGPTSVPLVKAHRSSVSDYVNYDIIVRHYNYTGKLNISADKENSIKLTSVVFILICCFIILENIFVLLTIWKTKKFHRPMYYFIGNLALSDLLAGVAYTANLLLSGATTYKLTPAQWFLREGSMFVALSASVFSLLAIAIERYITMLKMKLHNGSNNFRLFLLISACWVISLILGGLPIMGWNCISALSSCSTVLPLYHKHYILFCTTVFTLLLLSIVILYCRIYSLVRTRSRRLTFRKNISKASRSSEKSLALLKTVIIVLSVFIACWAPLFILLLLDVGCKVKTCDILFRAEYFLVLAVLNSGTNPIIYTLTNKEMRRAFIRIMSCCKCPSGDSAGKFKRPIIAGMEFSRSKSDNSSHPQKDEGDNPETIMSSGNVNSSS

[3] = biological target: T2, Sphingosine 1-phosphate receptor 5 (Homo sapiens, UniProt Q9H228); assay: Agonist activity at human S1P5 receptor expressed in CHO-K1 cells assessed as inhibition of forskolin-stimulated cAMP accumulation after 30 mins by ELISA; type: functional, cell-based
T2 sequence (Q9H228 whole entry): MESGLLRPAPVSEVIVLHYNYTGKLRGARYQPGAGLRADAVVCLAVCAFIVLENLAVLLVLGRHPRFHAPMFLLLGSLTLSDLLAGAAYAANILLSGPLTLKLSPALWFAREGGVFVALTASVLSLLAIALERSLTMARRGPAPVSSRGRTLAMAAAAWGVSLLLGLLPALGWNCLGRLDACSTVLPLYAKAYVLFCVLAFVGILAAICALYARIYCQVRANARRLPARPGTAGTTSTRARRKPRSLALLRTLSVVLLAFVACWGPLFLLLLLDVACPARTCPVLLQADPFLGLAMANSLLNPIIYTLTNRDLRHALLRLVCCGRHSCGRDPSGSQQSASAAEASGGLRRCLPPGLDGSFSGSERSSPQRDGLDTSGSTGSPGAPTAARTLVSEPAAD

[4] = tested on: Mus musculus; assay: Decrease in peripheral lymphocyte levels in po dosed BALB/c mouse at 4 hrs by automated hematology analyzer; type: functional
How it was run: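 Compound given orally to 6-week-old male BALB/c mice. At 4 or 24 h, blood was taken from the abdominal aorta under ether anaesthesia and lymphocytes counted on an automated haematology analyser. Counts expressed as % of the vehicle-group mean; ED50 is the dose lowering counts to 50%. One experiment, five mice.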

[5] = Total clearance in Crl:CD(SD) rat at 0.1 mg/kg, iv by LC-MS/MS analysis; type: ADME, organism-based; conditions: in vivo
How it was run: (§1)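 Single intravenous or oral dose of 0.1 mg/kg to male Crl:CD(SD) rats and to monkeys. Values are means of three animals with SD.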

[6] = AUC (infinity) in Crl:CD(SD) rat at 0.1 mg/kg, iv by LC-MS/MS analysis; type: ADME, organism-based; set-up: dose 0.1 mg/kg, time infinity, route intravenous; conditions: in vivo; how it was run: as §1
[7] = AUC (infinity) in Crl:CD(SD) rat at 0.1 mg/kg, po by LC-MS/MS analysis; type: ADME, organism-based; set-up: dose 0.1 mg/kg, time infinity, route oral; conditions: in vivo; how it was run: as §1
[8] = AUC (infinity) in cynomolgus monkey at 0.1 mg/kg, iv by LC-MS/MS analysis; type: ADME, organism-based, Macaca fascicularis; set-up: dose 0.1 mg/kg, time infinity, route intravenous; conditions: in vivo; how it was run: as §1
[9] = AUC (infinity) in cynomolgus monkey at 0.1 mg/kg, po by LC-MS/MS analysis; type: ADME, organism-based, Macaca fascicularis; set-up: dose 0.1 mg/kg, route oral, time infinity; conditions: in vivo; how it was run: as §1
[10] = Cmax in cynomolgus monkey at 0.1 mg/kg, po by LC-MS/MS analysis; type: ADME, organism-based, Macaca fascicularis; set-up: dose 0.1 mg/kg, route oral; conditions: in vivo; how it was run: as §1
[11] = Total clearance in cynomolgus monkey at 0.1 mg/kg, iv by LC-MS/MS analysis; type: ADME, organism-based, Macaca fascicularis; conditions: in vivo; how it was run: as §1
[12] = Half life in Crl:CD(SD) rat at 0.1 mg/kg, iv by LC-MS/MS analysis; type: ADME, organism-based; conditions: in vivo; how it was run: as §1
[13] = Half life in Crl:CD(SD) rat at 0.1 mg/kg, po by LC-MS/MS analysis; type: ADME, organism-based; conditions: in vivo; how it was run: as §1
[14] = Half life in cynomolgus monkey at 0.1 mg/kg, iv by LC-MS/MS analysis; type: ADME, organism-based, Macaca fascicularis; conditions: in vivo; how it was run: as §1
[15] = Volume of distribution at steady state in Crl:CD(SD) rat at 0.1 mg/kg, iv by LC-MS/MS analysis; type: ADME, organism-based; conditions: in vivo, read-out: Vdss; how it was run: as §1
[16] = Oral bioavailability in Crl:CD(SD) rat at 0.1 mg/kg by LC-MS/MS analysis; type: ADME, organism-based; conditions: in vivo; how it was run: as §1
[17] = Oral bioavailability in cynomolgus monkey at 0.1 mg/kg by LC-MS/MS analysis; type: ADME, organism-based, Macaca fascicularis; conditions: in vivo; how it was run: as §1
[18] = tested on: Rattus norvegicus; assay: Antiarthritic activity in bovine type 2 collagen-induced Lewis rat arthritis model at 0.1 mg/kg, po qd administered up to 27 days; type: functional, organism-based
How it was run: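 Female Lewis rats were immunised with bovine type II collagen in incomplete Freund's adjuvant on days 0 and 7. Compound (0.03 or 0.1 mg/kg) or 0.5% methylcellulose was given orally once daily, days 0–27. Paw oedema/erythema was scored. Groups: n = 9–10 treated/control, normal n = 5. Mean ± SE, Steel test.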

[19] = tested on: Cynomolgus monkey; assay: Toxicity in unrestrained conscious cynomolgus monkey assessed as decrease in heart rate at 100 mg/kg, po administered as single dose measured after 4 to 24 hrs; type: organism-based, Macaca fascicularis; conditions: in vivo
How it was run: (§2)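 Single oral dose of 1, 10 or 100 mg/kg to unrestrained conscious monkeys. Heart rate was followed from 4 to 24 h after dosing and its decrease expressed against the pretreatment value. Plasma concentration was sampled at 4 and 24 h.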

[20] = tested on: Cynomolgus monkey; assay: Toxicity in unrestrained conscious cynomolgus monkey assessed as decrease in heart rate at 100 mg/kg, po administered as single dose measured at 4 hrs relative to control; type: organism-based, Macaca fascicularis; set-up: scale not given: the % may be the effect or the level left; conditions: in vivo; how it was run: as §2
[21] = Plasma concentration in unrestrained conscious cynomolgus monkey at 1 mg/kg, po measured at 4 hrs; type: ADME, organism-based, Macaca fascicularis; how it was run: as §2
[22] = Plasma concentration in unrestrained conscious cynomolgus monkey at 10 mg/kg, po measured at 4 hrs; type: ADME, organism-based, Macaca fascicularis; how it was run: as §2
[23] = Plasma concentration in unrestrained conscious cynomolgus monkey at 100 mg/kg, po measured at 24 hrs; type: ADME, organism-based, Macaca fascicularis; how it was run: as §2
[24] = biological target: T1, Sphingosine 1-phosphate receptor 1; assay: Displacement of [33P]-S1P from human S1P1 receptor expressed in CHO-K1 cells after 60 mins by scintillation counting method; type: cell-based
[25] = biological target: T3, Sphingosine 1-phosphate receptor 1 (Rattus norvegicus, UniProt P48303); assay: Displacement of [33P]-S1P from rat S1P1 receptor after 60 mins by scintillation counting method
T3 sequence (P48303 whole entry): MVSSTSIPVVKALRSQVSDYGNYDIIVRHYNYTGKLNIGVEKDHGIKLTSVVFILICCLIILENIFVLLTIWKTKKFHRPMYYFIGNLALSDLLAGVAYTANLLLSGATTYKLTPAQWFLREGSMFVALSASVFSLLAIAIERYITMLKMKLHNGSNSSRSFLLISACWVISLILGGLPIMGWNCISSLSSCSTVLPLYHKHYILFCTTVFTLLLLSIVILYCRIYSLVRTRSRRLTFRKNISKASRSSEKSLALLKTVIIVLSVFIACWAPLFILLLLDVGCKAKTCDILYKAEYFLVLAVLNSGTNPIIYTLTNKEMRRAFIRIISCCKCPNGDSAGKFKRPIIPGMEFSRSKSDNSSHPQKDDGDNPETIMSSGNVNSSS

[26] = biological target: T3, Sphingosine 1-phosphate receptor 1; assay: Agonist activity at rat S1P1 receptor assessed as inhibition of forskolin-stimulated cAMP accumulation after 30 mins by ELISA; type: functional
[27] = Cmax in bovine type 2 collagen-induced Lewis rat arthritis model at 0.03 mg/kg, po qd administered up to 27 days; type: ADME, organism-based; set-up: dose 0.03 mg/kg, route oral; conditions: in vivo
[28] = Cmax in bovine type 2 collagen-induced Lewis rat arthritis model at 0.1 mg/kg, po qd administered up to 27 days; type: ADME, organism-based; set-up: dose 0.1 mg/kg, route oral; conditions: in vivo
[29] = biological target: Sphingosine 1-phosphate receptor 3 (Homo sapiens, UniProt Q99500); assay: Displacement of [33P]-S1P from human S1P3 receptor expressed in CHO-K1 cells after 60 mins by scintillation counting method; type: cell-based
Chain of Sphingosine 1-phosphate receptor 3 (Q99500 whole entry): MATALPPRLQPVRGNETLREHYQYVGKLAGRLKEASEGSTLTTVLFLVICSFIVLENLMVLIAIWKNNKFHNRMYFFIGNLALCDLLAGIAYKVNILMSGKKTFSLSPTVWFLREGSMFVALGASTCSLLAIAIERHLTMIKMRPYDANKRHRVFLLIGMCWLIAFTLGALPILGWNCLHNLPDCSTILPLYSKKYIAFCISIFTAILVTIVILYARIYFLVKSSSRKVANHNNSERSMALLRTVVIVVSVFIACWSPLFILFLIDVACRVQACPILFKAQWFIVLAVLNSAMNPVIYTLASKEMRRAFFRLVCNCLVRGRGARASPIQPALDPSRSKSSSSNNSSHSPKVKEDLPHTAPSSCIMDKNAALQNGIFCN

[30] = biological target: T4, Sphingosine 1-phosphate receptor 4 (Homo sapiens, UniProt O95977); assay: Displacement of [33P]-S1P from human S1P4 receptor expressed in CHO-K1 cells after 60 mins by scintillation counting method; type: cell-based
T4 sequence (O95977 whole entry): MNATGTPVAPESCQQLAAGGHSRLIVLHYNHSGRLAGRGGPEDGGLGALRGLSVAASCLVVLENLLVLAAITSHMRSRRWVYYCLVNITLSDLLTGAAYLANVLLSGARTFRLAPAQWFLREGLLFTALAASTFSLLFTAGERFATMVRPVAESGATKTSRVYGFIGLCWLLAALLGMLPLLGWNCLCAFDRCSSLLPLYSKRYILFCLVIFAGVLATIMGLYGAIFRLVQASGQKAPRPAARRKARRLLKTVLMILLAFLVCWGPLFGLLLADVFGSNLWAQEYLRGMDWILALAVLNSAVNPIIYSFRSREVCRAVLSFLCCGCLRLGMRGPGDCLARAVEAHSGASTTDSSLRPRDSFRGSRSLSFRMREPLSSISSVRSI

[31] = biological target: T2, Sphingosine 1-phosphate receptor 5; assay: Displacement of [33P]-S1P from human S1P5 receptor expressed in CHO-K1 cells after 60 mins by scintillation counting method; type: cell-based

## CCCc1ccc(COc2ccc3c(c2)CCC(CN2CC(C(=O)O)C2)=C3C)c(OC)c1
[1]
  EC50: > 30000 nM
[2]
  EC50: 0.027 nM
[3]
  EC50: 0.33 nM
[4]
  ED50: 0.018 mg/kg
[5]
  clearance: 5.63 mL/min/kg
[6]
  AUC(0-inf): 302 ng·h/mL
[7]
  AUC(0-inf): 229 ng·h/mL
[8]
  AUC(0-inf): 1640 ng·h/mL
[9]
  AUC(0-inf): 1090 ng·h/mL
[10]
  Cmax: 28.4 ng/mL
[11]
  clearance: 1.06 mL/min/kg
[12]
  half-life: 16 h
[13]
  half-life: 17 h
[14]
  half-life: 30 h
[15]
  Vd: 7.15 L/kg
[16]
  bioavailability: 75.9%
[17]
  bioavailability: 66.5%
[18]
  Activity: Active
[19]
  Activity: Toxic
[20]
  Activity: 19%
[21]
  concentration at 4 h: 320 ng/mL
[22]
  concentration at 4 h: 3570 ng/mL
[23]
  concentration at 24 h: 11100 ng/mL
[24]
  Ki: 0.626 nM
[25]
  Ki: 0.772 nM
[26]
  EC50: 0.0286 nM
[27]
  Cmax: 5.76 nM
[28]
  Cmax: 21.5 nM
[29]
  Ki: > 5630 nM
[30]
  Ki: 28.8 nM
[31]
  Ki: 0.574 nM
